Measurements as given in ChEMBL document CHEMBL1142939, “Neopeltolide, a macrolide from a lithistid sponge of the family Neopeltidae” (J Nat Prod, 2007).
≈ marks a conversion by molar mass, not a printed value.

Key:
A549 [1] = test: Cell cycle arrest in A549 cells by accumulation at S phase at 10 nM; type: functional, Homo sapiens
A549 [2] = test: Cell cycle arrest in A549 cells by accumulation at G2/M phase at 0.1 nM; type: functional, Homo sapiens
[3] = Cytotoxicity against p53 mutated PANC1 cells ATCC CRL1469 by MTT assay; type: cell-based; conditions: human, panc-1
Summary of the method: (§1)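 MTT cell proliferation assay following previously described protocols. Each sample assayed at least three times to derive the final IC50.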

A549 [4] = test: Cell cycle arrest in A549 cells by accumulation at G1 phase at 0.1 nM; type: functional, Homo sapiens
A549 [5] = test: Cell cycle arrest in A549 cells by accumulation at G1 phase at 100 nM; type: functional, Homo sapiens
[6] = Cytotoxicity against mouse NCI-P388 cells by MTT assay; type: cell-based; summary of the method: as §1
Candida albicans [7] = test: Antifungal activity against Candida albicans ATCC 44506 by broth dilution assay; type: functional
Summary of the method: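 Broth microdilution in 96-well plates, seeded at 10^3 cells/mL. Compound tested as 2-fold dilutions from 5 to 0.4 µg/mL. Incubated 37 °C for 24 h. MIC taken as the lowest concentration completely inhibiting growth. 5-Fluorocytosine served as antifungal control.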

A549 [8] = test: Cell cycle arrest in A549 cells by accumulation at S phase at 100 nM; type: functional, Homo sapiens
A549 [9] = test: Cell cycle arrest in A549 cells by accumulation at S phase at 0.1 nM; type: functional, Homo sapiens
A549 [10] = test: Cell cycle arrest in A549 cells by accumulation at G2/M phase at 1 nM; type: functional, Homo sapiens
A549 [11] = test: Cytotoxicity against human A549 cells ATCC CCL-185 by MTT assay; type: cell-based; summary of the method: as §1
DLD-1 = test: Cytotoxicity against p53 mutated NCI-DLD1 cells by MTT assay; type: cell-based; conditions: human; summary of the method: as §1
A549 [12] = test: Cell cycle arrest in A549 cells by accumulation at G2/M phase at 100 nM; type: functional, Homo sapiens
A549 [13] = test: Cell cycle arrest in A549 cells by accumulation at G2/M phase at 10 nM; type: functional, Homo sapiens
A549 [14] = test: Cell cycle arrest in A549 cells by accumulation at S phase at 1 nM; type: functional, Homo sapiens
A549 [15] = test: Cell cycle arrest in A549 cells by accumulation at G1 phase at 1 nM; type: functional, Homo sapiens
[16] = Cytotoxicity against human NCI-ADR-RES cells by MTT assay; type: cell-based; summary of the method: as §1
A549 [17] = test: Cell cycle arrest in A549 cells by accumulation at G1 phase at 10 nM; type: functional, Homo sapiens
Candida albicans [18] = test: Antifungal activity against Candida albicans ATCC 44506 at 25 ug/disk by agar diffusion assay; type: functional; conditions: read-out: IZ
Summary of the method: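 Sabouraud dextrose agar plates seeded with 10^5/mL C. albicans. Disks loaded with 25 µg compound, dried and placed on the agar. Incubated 37 °C for 24 h, then the growth-inhibition zone was measured. A nystatin disk (100 IU) ran on the same plate as control.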

| SMILES | Activity (A549 [1]) | Activity (A549 [2]) | Activity [3] | Activity (A549 [4]) | Activity (A549 [5]) | IC50 [6] | MIC (Candida albicans [7]) | Activity (A549 [8]) | Activity (A549 [9]) | Activity (A549 [10]) | IC50 (A549 [11]) | Activity (DLD-1) | Activity (A549 [12]) | Activity (A549 [13]) | Activity (A549 [14]) | Activity (A549 [15]) | IC50 [16] | Activity (A549 [17]) | zone of inhibition at 25 µg/disc (Candida albicans [18]) |
| --- | --- | --- | --- | --- | --- | --- | --- | --- | --- | --- | --- | --- | --- | --- | --- | --- | --- | --- | --- |
| CCC[C@@H]1C[C@H](OC)C[C@H](C)C[C@@H]2C[C@@H](OC(=O)/C=C\CCc3coc(/C=C\CNC(=O)OC)n3)C[C@H](CC(=O)O1)O2 [NEOPELTOLIDE] | 30.27% | 13.59% | Active | 46.4% | 63.03% | 0.56 nM | 0.625 µg/mL (≈ 1.06 µM) | 22.02% | 40.01% | 13.94% | 1.2 nM | Active | 14.95% | 10.07% | 39.95% | 46.11% | 5.1 nM | 59.66% | 17 mm |
| CC(=O)O[C@H]1C(=O)[C@@]2(C)[C@H]([C@H](OC(=O)c3ccccc3)[C@]3(O)C[C@H](OC(=O)[C@H](O)[C@@H](NC(=O)c4ccccc4)c4ccccc4)C(C)=C1C3(C)C)[C@]1(OC(C)=O)CO[C@@H]1C[C@@H]2O [PACLITAXEL] | – | – | – | – | 1.56% | – | – | 0% | – | – | – | – | 98.44% | – | – | – | – | – | – |
